Results published in article PMC2921709 (ChemMedChem, 2010).

Tests used:
[1] = test system: HT-29; test: MTT growth inhibition, HT-29 colon adenocarcinoma cells; type: cell-based, human; details: Homo sapiens, HT-29, 72 h, read-out: GI50 HT-29
How it was run: (§1)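 Cells seeded at 8 × 10^3 per well in 96-well plates and held 18 h at 37 °C, 5% CO2. Medium then replaced with test compound in complete medium at various concentrations for 72 h continuous exposure. Viability read by MTT. GI50 is the concentration giving 50% proliferation inhibition, from dose–response curves; mean ± SE of ≥3 independent experiments. Media: leukemia lines in RPMI-1640; solid-tumour lines in DMEM with penicillin G 115 U mL−1, streptomycin and 10% FBS.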

[2] = test system: ARO; test: MTT growth inhibition, ARO anaplastic thyroid cells; type: cell-based, human; details: Homo sapiens, Thyroid cell, 72 h, read-out: GI50 ARO
How it was run: as §1

[3] = test system: Hep G2; test: MTT growth inhibition, HepG2 hepatoma cells; type: cell-based, human; details: Homo sapiens, HepG2, 72 h, read-out: GI50 Hep G2
How it was run: as §1

[4] = test system: IGROV; test: MTT growth inhibition, IGROV ovarian cancer cells; type: cell-based, human; details: Homo sapiens, IGROV, 72 h, read-out: GI50 IGROV
How it was run: as §1

[5] = test system: MCF-7; test: MTT growth inhibition, MCF-7 breast adenocarcinoma cells; type: cell-based, human; details: Homo sapiens, MCF7, 72 h, read-out: GI50 MCF-7
How it was run: as §1

[6] = test system: HeLa; test: MTT growth inhibition, HeLa cervix carcinoma cells; type: cell-based, human; details: Homo sapiens, HeLa, 72 h, read-out: GI50 HeLa
How it was run: as §1

[7] = test system: HL-60; test: MTT growth inhibition, HL-60 promyelocytic leukemia cells; type: cell-based, human; details: Homo sapiens, HL-60, 72 h, read-out: GI50 HL-60
How it was run: as §1

[8] = test system: ML2; test: MTT growth inhibition, ML-2 myeloid leukemia cells; type: cell-based, human; details: Homo sapiens, ML-2, 72 h, read-out: GI50 ML2
How it was run: as §1

[9] = test system: K562; test: MTT growth inhibition, K562 chronic myelogenous leukemia cells; type: cell-based, human; details: Homo sapiens, K562, 72 h, read-out: GI50 K562
How it was run: as §1

[10] = test system: RS 4;11; test: MTT growth inhibition, RS 4; type: cell-based, human; details: Homo sapiens, RS4-11, 72 h, read-out: GI50 RS 4;11
How it was run: as §1

[11] = test system: Jurkat; test: MTT growth inhibition, Jurkat T-leukemia cells; type: cell-based, human; details: Homo sapiens, Jurkat, 72 h, read-out: GI50 Jurkat
How it was run: as §1

[12] = test system: Bovine brain tubulin; test: Inhibition of tubulin polymerization; type: biochemical; details: read-out: Tubulin Assembly IC50; tubulin 10 μM; 20 min incubation; ± SD
[13] = test system: Bovine brain tubulin (colchicine site); test: Inhibition of [3H]colchicine binding to tubulin; details: tubulin 1 μM, [3H]colchicine 5 μM
[14] = test system: solid tumor cells; test: MTT growth inhibition, solid tumor cell lines; type: cell-based; details: Homo sapiens, 72 h, read-out: GI50, solid tumor cells
How it was run: as §1

[15] = test system: leukemia cells; test: MTT growth inhibition, leukemia cell lines; type: cell-based, human; details: Homo sapiens, 72 h, read-out: GI50, leukemia cells
How it was run: as §1

[16] = test system: Jurkat cells; test: Flow cytometric cell-cycle analysis; type: cell-based, human
How it was run: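 Jurkat cells in exponential growth, 5 × 10^5 per sample, exposed to test compound at various concentrations for 24 h. Cells fixed in ice-cold 70% ethanol, treated with lysis buffer containing RNase A and 0.1% Triton X-100, then stained with PI. DNA content measured by flow cytometry and phases assigned from DNA histograms. Mean ± SEM of two independent experiments.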

[17] = test system: Jurkat cells; test: Annexin V-FITC/PI apoptosis assay; type: cell-based, human; details: 24 h treatment
How it was run: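 Jurkat cells exposed to test compound at various concentrations for 24 or 48 h, then harvested. Co-labelled with annexin V–FITC and PI and analysed by flow cytometry (excitation 488 nm; emission 525 and 585 nm). Reported as mean percentage of annexin-V-positive cells ± SEM, three independent experiments.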

[18] = test system: Jurkat cells; test: Mitochondrial membrane potential; type: cell-based, human; details: 0.5 and 0.1 μM, 24 and 48 h
How it was run: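 After treatment, Jurkat cells were pelleted and resuspended in HBSS containing JC-1, then kept 10 min at 37 °C. They were spun again, taken up in HBSS and read by flow cytometry. Polarised mitochondria give red JC-1 aggregates (590 nm); depolarisation gives green monomers (530 nm).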

[19] = test system: Jurkat cells; test: Mitochondrial ROS production; type: cell-based, human; details: 24 and 48 h
How it was run: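 Jurkat cells treated with test compound for 24 or 48 h, pelleted, then loaded in HBSS with hydroethidine (HE) or H2-DCFDA for 30 min at 37 °C. Cells re-pelleted into HBSS and read by flow cytometry: 488 nm excitation, emission 585 nm (HE) and 530 nm (DCF). Fluorescence intensity given as % of untreated control; mean ± SEM, three independent experiments.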

[20] = test system: caspase-3 in Jurkat cells; test: Caspase-3 activation by flow cytometry; type: cell-based, human; details: time- and concentration-dependent
[21] = test system: Bcl-2 in Jurkat cells; test: Flow cytometric analysis of Bcl-2 expression; type: cell-based, human; details: 24 and 48 h, flow cytometry
How it was run: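 Jurkat cells incubated with test compound for 24 and 48 h, then pelleted and permeabilised with a Fix&Perm kit. Labelled with FITC-conjugated anti-Bcl-2 monoclonal antibody, washed and analysed by flow cytometry. Mean ± SEM of two independent experiments.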

`CCOC(=O)CCn1ccc2c3c(=O)cc(-c4ccccc4)[nH]c3ccc21` [Compound 11, Ethyl 3-(9-oxo-7-phenyl-6H-pyrrolo[3,2-f]quinolin-3(9H)-yl)propanoate] showed a GI50 [1] of 480 ± 80 nM, a GI50 [2] of 550 ± 150 nM and a GI50 [3] of 520 ± 100 nM. For the same molecule, the GI50 [4] was 620 ± 150 nM, the GI50 [5] was 580 ± 180 nM and the GI50 [6] was 450 ± 100 nM. For the same molecule, the GI50 [7] was 2 ± 0.1 nM, the GI50 [8] was 5 ± 2 nM and the GI50 [9] was 190 ± 60 nM. The GI50 [10] was 2 ± 0.4 nM, the GI50 [11] was 0.5 ± 0.01 nM and the IC50 [12] was 750 ± 40 nM. For the same molecule, the “Colchicine Binding Inhibition [%], 1 μM” value ([13]; compound 1 μM) was 44 ± 6%, the “Colchicine Binding Inhibition [%], 5 μM” value ([13]; compound 5 μM) was 75 ± 4% and the GI50 [14] was 400 to 1400 nM. For the same molecule, the GI50 [15] was 0.5 to 10 nM, the G2/M cell population ([16]; 24 h, 0.06 μM, control 9.4 %) was 77% and the S-phase cells ([16]; 24 h, 0.06 μM, control 43 %) was 20%. The G1 cells ([16]; 24 h, 0.06 μM, control 47 %) was 3%, the “effect on cell-cycle progression (G2/M arrest, in words)” value ([16]; 24 h treatment) was “clear G2/M arrest pattern in a concentration-dependent manner” and the “induction of apoptotic (annexin-V-positive) cells, in words” value [17] was “remarkable induction of apoptotic cells”. For the same molecule, the “percentage of cells with low ΔΨmt (JC-1), in words” value [18] was “significant increase in the percentage of cells with low ΔΨmt”, the “ROS production (HE, H2-DCFDA), in words” value [19] was “induced the production of ROS relative to control cells” and the “caspase-3 activation, in words” value [20] was “activate caspase-3”. For the same molecule, the “Bcl-2 expression, in words” value [21] was “decrease Bcl-2 expression”.
